Calls of active or inactive are those of the source. The calls are words filed in the database; no cut-off is given here.
What was measured:
PC-3 [1] = assay: Cytotoxicity against human PC3 cells assessed as reduction in cell viability at 1 to 300 uM after 48 hrs under hypoxic conditions by MTT assay; assay type: functional, cell-based
Summary of the method: (§1)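 PC3 human prostate cancer cells incubated 48 h with compound at a range of concentrations, under normoxia or under hypoxia (1% O2). Viability is expressed relative to control, with significance tested against control at p < 0.05, 0.01 and 0.001.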

Carbonic anhydrase 2 = Carbonic anhydrase 2 (Homo sapiens, UniProt P00918); assay: Inhibition of recombinant human carbonic anhydrase 2 incubated 6 h prior to testing by CO2 hydration based stopped-flow assay
MDA-MB-231 [2] = assay: Cytotoxicity against human MDA-MB-231 cells assessed as reduction in cell viability at 1 to 300 uM after 48 hrs under normoxic conditions by MTT assay; assay type: functional, cell-based
Carbonic anhydrase 1 = Carbonic anhydrase 1 (Homo sapiens, UniProt P00915); assay: Inhibition of recombinant human carbonic anhydrase 1 incubated 6 h prior to testing by CO2 hydration based stopped-flow assay
Chain of Carbonic anhydrase 1 (P00915 whole entry): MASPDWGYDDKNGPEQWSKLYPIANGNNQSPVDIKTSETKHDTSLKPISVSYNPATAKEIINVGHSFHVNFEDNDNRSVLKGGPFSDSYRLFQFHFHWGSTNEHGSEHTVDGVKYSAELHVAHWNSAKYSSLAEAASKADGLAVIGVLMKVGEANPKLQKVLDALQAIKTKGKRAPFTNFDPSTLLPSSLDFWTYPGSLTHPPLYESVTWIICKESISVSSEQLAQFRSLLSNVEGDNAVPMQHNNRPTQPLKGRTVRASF

PC-3 [3] = assay: Cytotoxicity against human PC3 cells assessed as reduction in cell viability at 1 to 300 uM after 48 hrs under normoxic conditions by MTT assay; assay type: functional, cell-based; summary of the method: as §1
MDA-MB-231 [4] = assay: Cytotoxicity against human MDA-MB-231 cells assessed as reduction in cell viability at 1 to 300 uM after 48 hrs under hypoxic conditions by MTT assay; assay type: functional, cell-based
Carbonic anhydrase 9 = Carbonic anhydrase 9 (Homo sapiens, UniProt Q16790); assay: Inhibition of recombinant human carbonic anhydrase 9 incubated 15 mins prior to testing by CO2 hydration based stopped-flow assay
Carbonic anhydrase 12 [5] = biological target: T1, Carbonic anhydrase 12 (Homo sapiens, UniProt O43570); assay: Inhibition of recombinant human carbonic anhydrase 12 incubated 6 h prior to testing by CO2 hydration based stopped-flow assay
T1 sequence (O43570 whole entry): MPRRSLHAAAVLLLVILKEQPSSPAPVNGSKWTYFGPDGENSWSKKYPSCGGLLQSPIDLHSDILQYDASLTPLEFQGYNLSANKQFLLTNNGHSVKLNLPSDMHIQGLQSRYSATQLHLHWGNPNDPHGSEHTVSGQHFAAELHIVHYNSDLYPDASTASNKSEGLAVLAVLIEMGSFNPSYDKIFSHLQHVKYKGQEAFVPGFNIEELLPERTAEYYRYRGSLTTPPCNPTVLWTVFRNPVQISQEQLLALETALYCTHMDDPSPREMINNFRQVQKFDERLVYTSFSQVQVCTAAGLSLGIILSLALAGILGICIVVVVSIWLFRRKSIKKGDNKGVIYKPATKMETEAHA

Carbonic anhydrase 12 [6] = biological target: T1, Carbonic anhydrase 12; assay: Inhibition of recombinant human carbonic anhydrase 12 incubated 15 mins prior to testing by CO2 hydration based stopped-flow assay
PC-3 [7] = assay: Cytotoxicity against human PC3 cells assessed as cell viability at 30 uM after 48 hrs under hypoxic conditions by MTT assay relative to control; assay type: functional; settings: PC-3, 48 h, read-out: Activity; summary of the method: as §1
MDA-MB-231 [8] = assay: Cytotoxicity against human MDA-MB-231 cells assessed as reduction in cell viability at 30 uM after 48 hrs under normoxic conditions by MTT assay relative to control; assay type: functional
PC-3 [9] = assay: Cytotoxicity against human PC3 cells assessed as cell viability at 30 uM after 48 hrs under normoxic conditions by MTT assay relative to control; assay type: functional; settings: PC-3, 48 h, read-out: Activity; summary of the method: as §1
MDA-MB-231 [10] = assay: Cytotoxicity against human MDA-MB-231 cells assessed as reduction in cell viability at 300 uM after 48 hrs under hypoxic conditions by MTT assay relative to control; assay type: functional
MDA-MB-231 [11] = assay: Cytotoxicity against human MDA-MB-231 cells assessed as reduction in cell viability at 30 uM after 48 hrs under hypoxic conditions by MTT assay relative to control; assay type: functional
PC-3 [12] = assay: Cytotoxicity against human PC3 cells assessed as cell viability at 300 uM after 48 hrs under normoxic conditions by MTT assay relative to control; assay type: functional; settings: PC-3, 48 h, read-out: Activity; summary of the method: as §1
MDA-MB-231 [13] = assay: Cytotoxicity against human MDA-MB-231 cells assessed as reduction in cell viability at 300 uM after 48 hrs under normoxic conditions by MTT assay relative to control; assay type: functional
PC-3 [14] = assay: Cytotoxicity against human PC3 cells assessed as cell viability at 300 uM after 48 hrs under hypoxic conditions by MTT assay relative to control; assay type: functional; settings: PC-3, 48 h, read-out: Activity; summary of the method: as §1
PC-3 [15] = assay: Cytotoxicity against human PC3 cells assessed as cell viability at higher concentration after 48 hrs under normoxic conditions by MTT assay relative to control; assay type: functional; summary of the method: as §1
PC-3 [16] = assay: Cytotoxicity against human PC3 cells assessed as cell viability at 100 to 300 uM after 48 hrs under hypoxic conditions by MTT assay relative to control; assay type: functional; summary of the method: as §1

SMILES | Ki (Carbonic anhydrase 2) | Ki (Carbonic anhydrase 1) | Ki (Carbonic anhydrase 9) | also measured
[Se]=c1ccc2ccccc2[nH]1 | > 10000 nM | > 10000 nM | 54.4 nM | Activity (PC-3 [1]): inactive; Activity (MDA-MB-231 [2]): inactive; Activity (PC-3 [3]): inactive; Activity (MDA-MB-231 [4]): inactive
Cn1c(=O)ccc2ccccc21 | > 10000 nM | > 10000 nM | 44.6 nM | Ki (Carbonic anhydrase 12 [5]): 83.5 nM
Cc1ccc2[nH]c(=O)ccc2c1 | > 10000 nM | > 10000 nM | 123 nM | –
O=c1ccc2cccc(F)c2[nH]1 | > 10000 nM | > 10000 nM | 58.8 nM | –
Cn1c(=[Se])ccc2ccccc21 | > 10000 nM | > 10000 nM | 172 nM | Ki (Carbonic anhydrase 12 [6]): 86.4 nM
Oc1ccc2ccccc2n1 | > 10000 nM | > 10000 nM | – | –
Cc1ccc2[se]c(=S)ccc2c1 | > 10000 nM | > 10000 nM | 59.9 nM | viability at 30 µM (PC-3 [7]): 79%; Activity (MDA-MB-231 [8]): 61%; viability at 30 µM (PC-3 [9]): 51%; Activity (MDA-MB-231 [4]): inactive
O=c1ccc2cccc(Br)c2[nH]1 | > 10000 nM | > 10000 nM | 23.4 nM | –
O=c1ccc2cccc(Cl)c2[nH]1 | > 10000 nM | > 10000 nM | 23 nM | –
O=c1ccc2ccccc2[se]1 | > 10000 nM | > 10000 nM | 26.3 nM | Activity (MDA-MB-231 [10]): 90%; Activity (MDA-MB-231 [11]): >50%; viability at 300 µM (PC-3 [12]): 68%; Activity (MDA-MB-231 [13]): 28%; viability at 300 µM (PC-3 [14]): 68%
S=c1ccc2ccccc2[se]1 | > 10000 nM | > 10000 nM | 39.5 nM | –
Cc1ccc2[se]c(=O)ccc2c1 | > 10000 nM | > 10000 nM | 56.1 nM | Ki (Carbonic anhydrase 12 [6]): 7.6 nM
O=c1ccc2ccccc2[te]1 | > 10000 nM | > 10000 nM | 59 nM | Activity (MDA-MB-231 [10]): 22%; Activity (PC-3 [15]): 19%; viability at 30 µM (PC-3 [7]): 71%; Activity (PC-3 [16]): 38%; Activity (MDA-MB-231 [8]): 15.9%; viability at 30 µM (PC-3 [9]): 54%; Ki (Carbonic anhydrase 12 [6]): 8.2 nM

Source: ChEMBL document CHEMBL4196237, “Heterocoumarins Are Selective Carbonic Anhydrase IX and XII Inhibitors with Cytotoxic Effects against Cancer Cells Lines” (ACS Med Chem Lett, 2018)
